According to ChEMBL document CHEMBL3259704, “Second generation steroidal 4-aminoquinolines are potent, dual-target inhibitors of the botulinum neurotoxin serotype A metalloprotease and P. falciparum malaria” (J Med Chem, 2014):
pIC50, pKi: −log10 of the molar value. Activity calls are given as the source filed them. No cut-off for these calls is given here.

Tests used:
[1] = biological target: Botulinum neurotoxin type A (Clostridium botulinum) (UniProt P0DPI0); assay: Inhibition of Clostridium botulinum recombinant BoNT/A light chain using N-terminal acetylated, C-terminal aminated SNAP-25 (187-203) as substrate at 20 uM by reverse-phase HPLC analysis
Botulinum neurotoxin type A (Clostridium botulinum), sequence (P0DPI0 2-448 limits assumed): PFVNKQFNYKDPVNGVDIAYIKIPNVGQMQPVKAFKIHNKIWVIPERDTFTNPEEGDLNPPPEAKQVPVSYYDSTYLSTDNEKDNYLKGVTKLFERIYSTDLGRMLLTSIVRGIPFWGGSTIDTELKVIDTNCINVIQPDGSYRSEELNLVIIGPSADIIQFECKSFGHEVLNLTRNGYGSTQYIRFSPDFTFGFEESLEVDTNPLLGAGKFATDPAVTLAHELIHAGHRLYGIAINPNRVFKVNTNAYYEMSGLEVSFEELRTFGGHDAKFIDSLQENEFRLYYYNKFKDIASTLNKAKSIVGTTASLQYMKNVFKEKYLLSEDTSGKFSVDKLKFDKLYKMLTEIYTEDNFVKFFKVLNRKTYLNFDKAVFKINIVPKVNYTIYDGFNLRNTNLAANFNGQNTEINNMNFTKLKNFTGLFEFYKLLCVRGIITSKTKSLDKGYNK
In short: (§1)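 Recombinant BoNT/A LC with SNAP-25 187–203 peptide substrate in 40 mM HEPES–0.05% Tween, pH 7.3, with 0.5 mg/mL BSA and 50 μM excess Zn, at 37 °C. Quenched with TFA; reverse-phase HPLC product/substrate peak areas give percent inhibition, run in duplicate.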

[2] = biological target: Botulinum neurotoxin type A (Clostridium botulinum, UniProt P0DPI0); assay: Inhibition of Clostridium botulinum recombinant BoNT/A light chain using N-terminal acetylated, C-terminal aminated SNAP-25 (187-203) as substrate by reverse-phase HPLC analysis
Botulinum neurotoxin type A, sequence (P0DPI0 2-448 limits assumed): as above
In short: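 Same HPLC LC cleavage assay (pH 7.3 HEPES/Tween, BSA, excess Zn, 37 °C). […] Ki comes from velocity versus substrate at several inhibitor levels, globally fit to a competitive model.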

[3] = biological target: Botulinum neurotoxin type A (Clostridium botulinum) (UniProt P0DPI0); assay: Inhibition of Clostridium botulinum BoNT/A-mediated SNAP-25 cleavage in chicken embryo neurons assessed as intact SNAP-25 level at […] preincubated for 45 mins followed by co-incubation with BoNT/A for 3.5 hrs by western blot analysis; set-up: scale not given: the % may be the effect or the level left
[4] = biological target: Botulinum neurotoxin type A (Clostridium botulinum) (UniProt P0DPI0); assay: Inhibition of Clostridium botulinum BoNT/A-mediated SNAP-25 cleavage in chicken embryo neurons assessed as intact SNAP-25 level at […] preincubated for 45 mins followed by co-incubation with BoNT/A for 3.5 hrs by western blot analysis in presence of 5 uL of 100 nM antibiotic bafilomycin; set-up: scale not given: the % may be the effect or the level left
[5] = biological target: Botulinum neurotoxin type A (Clostridium botulinum) (UniProt P0DPI0); assay: Inhibition of Clostridium botulinum BoNT/A-mediated SNAP-25 cleavage in chicken embryo neurons assessed as intact SNAP-25 level at […] preincubated for 45 mins followed by co-incubation with BoNT/A for 3.5 hrs by western blot analysis in presence of 25 uL of 100 nM antibiotic bafilomycin; set-up: scale not given: the % may be the effect or the level left
[6] = test system: Plasmodium falciparum; assay: Antimalarial activity against CQ-resistant, MFQ-susceptible Plasmodium falciparum W2 clone Indochina 1 isolate assessed as inhibition of parasite proliferation by MSF assay; format: functional, organism-based
In short: (§2)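 SYBR Green I fluorescence (MSF) microtiter drug-sensitivity assay: malarial DNA content is the measure of in vitro parasite proliferation. Resistance index is the IC90 ratio of the resistant strain to D6.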

[7] = test system: Plasmodium falciparum; assay: Antimalarial activity against CQ, MFQ-susceptible Plasmodium falciparum D6 clone Sierra 1/UNC isolate assessed as inhibition of parasite proliferation by MSF assay; format: functional, organism-based; in short: as §2
[8] = test system: Plasmodium falciparum; assay: Antimalarial activity against CQ, MFQ-resistant Plasmodium falciparum TM91C235 clone Southeast asian isolate assessed as inhibition of parasite proliferation by MSF assay; format: functional, organism-based; in short: as §2
[9] = test system: Plasmodium falciparum; assay: Resistance index, ratio of IC90 for CQ, MFQ-resistant Plasmodium falciparum TM91C235 clone Southeast asian isolate to IC90 for CQ, MFQ-susceptible Plasmodium falciparum D6 clone Sierra 1/UNC isolate; format: functional; in short: as §2
[10] = test system: Plasmodium falciparum; assay: Resistance index, ratio of IC90 for CQ-resistant, MFQ-susceptible Plasmodium falciparum W2 clone Indochina 1 isolate to IC90 for CQ, MFQ-susceptible Plasmodium falciparum D6 clone Sierra 1/UNC isolate; format: functional; in short: as §2
[11] = test system: HepG2; assay: Cytotoxicity against human HepG2 cells assessed as cell viability after 48 hrs by MTT assay; format: cell-based; details: HepG2, 48 h
[12] = Selectivity index, ratio of IC50 for human HepG2 cells to IC50 for CQ-resistant, MFQ-susceptible Plasmodium falciparum W2 clone Indochina 1 isolate; format: toxicity, cell-based; details: read-out: Ratio IC50
[13] = Selectivity index, ratio of IC50 for human HepG2 cells to IC50 for CQ, MFQ-susceptible Plasmodium falciparum D6 clone Sierra 1/UNC isolate; format: toxicity, cell-based; details: read-out: Ratio IC50
[14] = Selectivity index, ratio of IC50 for human HepG2 cells to IC50 for CQ, MFQ-resistant Plasmodium falciparum TM91C235 clone Southeast asian isolate; format: toxicity, cell-based; details: read-out: Ratio IC50
[15] = test system: PBMC; assay: Cytotoxicity against human PBMC assessed as inhibition of cell survival after 72 hrs; format: cell-based
In short: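 PBMC from heparinized healthy-donor blood (Histopaque) in RPMI-1640 with 10% FCS and PHA stimulation, 200 000 cells/well, with compounds in DMSO, 72 h at 37 °C, 6% CO2.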

[16] = test system: Liver microsome; assay: (§3) Half life in human liver microsomes; format: ADME; details: microsomes
[17] = test system: Liver; assay: (§4) Half life in mouse liver microsomes; format: ADME; details: microsomes
[18] = biological target: Botulinum neurotoxin type A (Clostridium botulinum) (UniProt P0DPI0); assay: Inhibition of Clostridium botulinum recombinant BoNT/A light chain using N-terminal acetylated, C-terminal aminated SNAP-25 (187-203) as substrate at 10 uM by reverse-phase HPLC analysis; in short: as §1
[19] = as §3; format: ADME; details: liver microsomes
[20] = as §4; format: ADME; details: liver microsomes
[21] = test system: Plasmodium berghei; assay: Antimalarial activity against Plasmodium berghei infected in ICR mouse assessed as host survival at 40 to 160 mg/kg/day, po administered on day 3, 4 and 5 post-infection measured on day 13 after infection; format: functional, organism-based
[22] = test system: Mus musculus; assay: Toxicity in ICR mouse infected with Plasmodium berghei assessed as tissue damage at 40 to 160 mg/kg/day, po administered on day 3, 4 and 5 post-infection; format: organism-based; set-up: route oral; details: in vivo

Row | Compound | inhibition [1] [%] | pIC50 [2] | pIC50 [6] | IC90 [6] [nM] | IC90 [7] [nM] | pIC50 [8] | IC90 [8] [nM] | Ratio [9] | Ratio [10] | pIC50 [11] | selectivity ratio [12] | selectivity ratio [13] | selectivity ratio [14] | pIC50 [15] | pIC50 [7] | t1/2 [16] [min] | t1/2 [17] [min] | also measured
1 | CC(=O)O[C@H]1C[C@H]2[C@@H]([C@H](OC(C)=O)C[C@@H]3C[C@H](N)CC[C@@]32C)[C@@H]2CC[C@H]([C@H](C)CCCNCCNc3ccnc4cc(Cl)ccc34)[C@@]12C | 89.3 | 6.09 | 6.79 | 235 | 176 | 6.83 | 220 | 1.25 | 1.33 | 5.25 | 35 | 39 | 38 | 5.10 | – | – | – | pKi [2]: 5.49; Activity [3]: 77%; Activity [4]: 88%; Activity [5]: 81%
2 | CC(=O)O[C@H]1C[C@H]2[C@@H]([C@H](OC(C)=O)C[C@@H]3C[C@H](N)CC[C@@]32C)[C@@H]2CC[C@H]([C@H](C)CCCN(CCC[C@@H](C)[C@H]3CC[C@H]4[C@@H]5[C@H](OC(C)=O)C[C@@H]6C[C@H](N)CC[C@]6(C)[C@H]5C[C@H](OC(C)=O)[C@]34C)CCNc3ccnc4cc(Cl)ccc34)[C@@]12C | 82.2 | 5.52 | 7.11 | 105 | 114 | 7.07 | 175 | 1.54 | 0.92 | 5.78 | 21 | 19 | 19 | – | – | – | – | Activity [3]: 89%; Activity [4]: 96%; Activity [5]: 93%
3 | CC(=O)O[C@H]1C[C@H]2[C@@H]([C@H](OC(C)=O)C[C@@H]3CC(=O)CC[C@@]32C)[C@@H]2CC[C@H]([C@H](C)CCCNCCCNc3ccnc4cc(Cl)ccc34)[C@@]12C | 72.9 | 5.63 | 8.16 | 12.1 | 10 | 8.04 | 18.1 | 1.81 | 1.21 | 5.95 | 161 | 182 | 121 | 5.58 | 8.21 | 14 | 6 | –
4 | CC(=O)O[C@H]1C[C@H]2[C@@H]([C@H](OC(C)=O)C[C@@H]3CC(=O)CC[C@@]32C)[C@@H]2CC[C@H]([C@H](C)CCCNCCNc3ccnc4cc(Cl)ccc34)[C@@]12C | 67.1 | 5.24 | 8.19 | 14.1 | 4.56 | 7.75 | 36.8 | 8.06 | 3.09 | 5.71 | 299 | 571 | 109 | 4.28 | 8.47 | 6 | 13 | –
5 | CC(=O)O[C@H]1C[C@H]2[C@@H]([C@H](OC(C)=O)C[C@@H]3CC(NCCCNc4ccnc5cc(Cl)ccc45)CC[C@@]32C)[C@@H]2CC[C@H]([C@H](C)CCCNCCCNc3ccnc4cc(Cl)ccc34)[C@@]12C (mixture of isomers) | 97.2 | – | 6.97 | – | – | 6.71 | – | – | – | 5.33 | 43 | 32 | 24 | – | 6.84 | – | – | pKi [2]: 6.77; inhibition [18]: Active
6 | CC(=O)O[C@H]1C[C@H]2[C@@H]([C@H](OC(C)=O)C[C@@H]3C[C@H](N)CC[C@@]32C)[C@@H]2CC[C@H]([C@H](C)CCCN(C)CCNc3ccnc4cc(Cl)ccc34)[C@@]12C | 89.5 | 5.94 | 8.54 | 3.74 | 4.46 | 8.21 | 9.2 | 2.06 | 0.84 | 4.84 | 4990 | 4000 | 2330 | 5.59 | 8.44 | – | – | half-life [19]: 60 min; half-life [20]: 60 min; Activity [21]: inactive; Activity [22]: Non-toxic
7 | CC(=O)O[C@H]1C[C@H]2[C@@H]([C@H](OC(C)=O)C[C@@H]3C[C@H](NS(C)(=O)=O)CC[C@@]32C)[C@@H]2CC[C@H]([C@H](C)CCCN(C)CCNc3ccnc4cc(Cl)ccc34)[C@@]12C | 33.8 | 4.60 | 7.92 | 16.8 | 10.2 | 8.18 | 12.6 | 1.24 | 1.65 | 4.84 | 1190 | 2710 | 2200 | – | 8.27 | 14 | 47 | –
8 | CC(=O)O[C@H]1C[C@H]2[C@@H]([C@H](OC(C)=O)C[C@@H]3CC(NCCNc4ccnc5cc(Cl)ccc45)CC[C@@]32C)[C@@H]2CC[C@H]([C@H](C)CCCNCCNc3ccnc4cc(Cl)ccc34)[C@@]12C (some centres not stated) | 96.5 | – | 7.01 | – | – | 6.91 | – | – | – | 5.42 | 38 | 32 | 30 | 6.52 | 6.92 | – | – | pKi [2]: 6.47; inhibition [18]: Active
9 | CC(=O)N[C@@H]1CC[C@@]2(C)[C@@H](C1)C[C@@H](OC(C)=O)[C@@H]1[C@@H]2C[C@H](OC(C)=O)[C@]2(C)[C@@H]([C@H](C)CCCNCCNc3ccnc4cc(Cl)ccc34)CC[C@@H]12 | 74 | 5.61 | – | 62.2 | 31.8 | 7.82 | 34.6 | 1.09 | 1.96 | 5.72 | 126 | 116 | 126 | – | 7.78 | – | – | Activity [3]: 16%; Activity [4]: 28%; Activity [5]: 36%
10 | CC(=O)O[C@H]1C[C@H]2[C@@H]([C@H](OC(C)=O)C[C@@H]3C[C@H](N(C)C)CC[C@@]32C)[C@@H]2CC[C@H]([C@H](C)CCCN(C)CCCNc3ccnc4cc(Cl)ccc34)[C@@]12C | 86.9 | 5.89 | 7.24 | – | – | 7.13 | – | – | – | 5.28 | 93 | 35 | 71 | – | 6.82 | – | – | half-life [19]: 60 min; half-life [20]: 60 min
11 | CC(=O)O[C@H]1C[C@H]2[C@@H]([C@H](OC(C)=O)C[C@@H]3C[C@H](O)CC[C@@]32C)[C@@H]2CC[C@H]([C@H](C)CCCNCCNc3ccnc4cc(Cl)ccc34)[C@@]12C | 69.4 | 5.33 | – | 10.7 | 5.13 | 8.17 | 13.3 | 2.58 | 2.08 | 5.56 | 415 | 938 | 407 | 5.55 | 8.54 | 7 | 30 | –
